The compounds below were run against T1, Cholinesterase (Homo sapiens, UniProt P06276) (assay: Inhibition of BuChE in human plasma using BTC as substrate preincubated with enzyme for 5 mins followed by substrate addition for 5 mins by Ellman's method). Settings: not given.
Type: cell-free
Procedure, shortened: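 Human plasma BuChE at 0.384 U/mL final, with DTNB in 0.1 M phosphate pH 8.0. […] BTC solution (0.00375 M) added; A412 after 5 min. Run in triplicate; IC50 from nonlinear regression of residual activity versus concentration.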

T1 sequence (P06276 whole entry): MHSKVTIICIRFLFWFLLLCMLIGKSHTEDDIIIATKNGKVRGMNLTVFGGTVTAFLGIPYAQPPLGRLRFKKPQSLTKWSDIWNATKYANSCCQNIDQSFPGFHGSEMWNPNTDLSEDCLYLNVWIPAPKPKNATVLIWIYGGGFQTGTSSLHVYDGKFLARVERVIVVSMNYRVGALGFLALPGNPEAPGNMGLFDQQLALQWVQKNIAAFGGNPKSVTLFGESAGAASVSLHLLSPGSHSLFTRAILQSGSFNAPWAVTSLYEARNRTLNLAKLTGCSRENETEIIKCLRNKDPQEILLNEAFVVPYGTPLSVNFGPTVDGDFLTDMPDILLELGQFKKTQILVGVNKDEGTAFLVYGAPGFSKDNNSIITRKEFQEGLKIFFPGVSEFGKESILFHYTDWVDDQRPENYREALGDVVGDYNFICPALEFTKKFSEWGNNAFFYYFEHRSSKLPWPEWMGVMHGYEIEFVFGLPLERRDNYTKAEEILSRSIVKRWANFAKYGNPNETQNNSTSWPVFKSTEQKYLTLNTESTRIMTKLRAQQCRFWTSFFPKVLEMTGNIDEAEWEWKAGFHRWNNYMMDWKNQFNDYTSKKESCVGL

First: CC(=O)Oc1cccc(CNCCOc2cccc3c2ccn3S(=O)(=O)c2ccccc2)c1
Second: CC(=O)Oc1ccc(CNCCOc2cccc3c2ccn3S(=O)(=O)c2ccccc2)cc1
The IC50 of the first is 2.9-fold higher: 5620 nM for the first, 1920 nM for the second. The second is the more potent here.

Compared with `Cc1cccc(CNCCOc2cccc3c2ccn3S(=O)(=O)c2ccccc2)c1`, `O=S(=O)(c1ccccc1)n1ccc2c(OCCNCc3cccc(Cl)c3)cccc21` is 4.2-fold higher in IC50: 2820 nM for the first, 11800 nM for the second.

Going from `O=S(=O)(c1ccccc1)n1ccc2c(OCCNCC3CCCC3)cccc21` to `O=S(=O)(c1ccccc1)n1ccc2c(OCCNCc3ccccc3Cl)cccc21`, the IC50 rises from 1360 nM to 10500 nM (7.7-fold). The first is the more potent here.

In the case of `CC(C)(C)OC(=O)N1CCCC(CNCCOc2cccc3c2CCN3S(=O)(=O)c2ccccc2)C1` (configuration not stated), the IC50 is reported as 1360 nM.

Each compound was assayed against T1, Cholinesterase (assay: Inhibition of BuChE in human plasma using BTC as substrate at 10 uM preincubated with enzyme for 5 mins followed by substrate addition for 5 mins by Ellman's method relative to control). Settings: time 10.0 min.
Type: cell-free
Procedure, shortened: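 Human plasma BuChE at 0.384 U/mL final, with DTNB in 0.1 M phosphate buffer pH 8.0. Compound at 10 µM screened, preincubated 5 min at 36 °C.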

`CN(C)c1ccc(CNCCOc2cccc3c2ccn3S(=O)(=O)c2ccccc2)cc1` and `O=S(=O)(c1ccccc1)n1ccc2c(OCCNCc3ccc(Cl)cc3)cccc21` cannot be ordered by inhibition: less than 50% for the first, less than 50% for the second.

`Cc1ccc(CNCCOc2cccc3c2ccn3S(=O)(=O)c2ccccc2)o1` and `COc1ccc(CNCCOc2cccc3c2ccn3S(=O)(=O)c2ccccc2)cc1` cannot be ordered by inhibition: less than 50% for the first, less than 50% for the second.

`CC(C)(C)OC(=O)N1CCCC(CNCCOc2cccc3c2CC(=O)N3Cc2ccccc2)C1` (configuration not stated) and `CC(C)(C)OC(=O)N1CCC(CNCCOc2cccc3c2ccn3S(=O)(=O)c2ccccc2)CC1` cannot be ordered by inhibition: less than 50% for the first, less than 50% for the second.

`CNCCOc1cccc2c1ccn2S(=O)(=O)c1ccccc1` and `O=S(=O)(c1ccccc1)n1ccc2c(OCCNCC3CC3)cccc21` cannot be ordered by inhibition: less than 50% for the first, less than 50% for the second.

`c1ccc(CNCCOc2cccc3c2CCN3Cc2ccccc2)cc1` and `Cc1cccc(CNCCOc2cccc3c2CCN3Cc2ccccc2)c1` cannot be ordered by inhibition: less than 50% for the first, less than 50% for the second.

`COc1ccc(NS(=O)(=O)c2ccc(I)cc2)cc1N1CCN(C)CC1` and `COc1ccc(CNCCOc2cccc3c2ccn3S(=O)(=O)c2ccccc2)cc1OC` cannot be ordered by inhibition: less than 50% for the first, less than 50% for the second.

Going from `O=S(=O)(c1ccccc1)n1ccc2c(OCCNCc3ccccn3)cccc21` to `O=S(=O)(c1ccccc1)n1ccc2c(OCCNCc3cccc(Cl)c3)cccc21`, the inhibition rises from less than 50% to greater than 50%.

`CC(=O)Nc1ccc(CNCCOc2cccc3c2ccn3S(=O)(=O)c2ccccc2)cc1` and `CCOc1cccc(CNCCOc2cccc3c2ccn3S(=O)(=O)c2ccccc2)c1` cannot be ordered by inhibition: less than 50% for the first, less than 50% for the second.

`c1ccc(CNCCOc2cccc3c2ccn3Cc2ccccc2)cc1` showed an inhibition of less than 50%.

Each compound was assayed against Cholinesterase (Equus caballus, UniProt P81908) (assay: Inhibition of equine serum BuChE using BTC as substrate preincubated with enzyme for 5 mins followed by substrate addition for 5 mins by Ellman's method). Settings: not given.
Type: cell-free

Sequence of Cholinesterase (Equus caballus, UniProt P81908) (P81908 whole entry): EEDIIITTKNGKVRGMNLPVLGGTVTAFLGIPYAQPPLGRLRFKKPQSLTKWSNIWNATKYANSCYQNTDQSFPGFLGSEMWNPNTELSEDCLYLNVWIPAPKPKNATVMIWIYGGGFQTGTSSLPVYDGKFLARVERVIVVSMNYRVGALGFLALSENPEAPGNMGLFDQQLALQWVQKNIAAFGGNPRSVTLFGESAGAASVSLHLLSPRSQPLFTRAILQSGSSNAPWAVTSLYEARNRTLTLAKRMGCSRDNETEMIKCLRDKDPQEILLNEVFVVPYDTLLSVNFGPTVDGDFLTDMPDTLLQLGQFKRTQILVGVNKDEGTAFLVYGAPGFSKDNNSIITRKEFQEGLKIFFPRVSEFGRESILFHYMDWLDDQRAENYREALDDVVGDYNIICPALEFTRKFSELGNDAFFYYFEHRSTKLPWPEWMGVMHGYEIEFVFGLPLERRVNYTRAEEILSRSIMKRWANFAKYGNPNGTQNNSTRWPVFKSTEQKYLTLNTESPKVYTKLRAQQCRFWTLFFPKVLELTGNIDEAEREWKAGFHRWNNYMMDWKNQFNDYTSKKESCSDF

Compared with `CN(C)c1ccc(CNCCOc2cccc3c2ccn3S(=O)(=O)c2ccccc2)cc1`, `O=S(=O)(c1ccccc1)n1ccc2c(OCCNCc3ccc(Cl)cc3)cccc21` is 2.3-fold lower in IC50: 3080 nM for the first, 1320 nM for the second. The second is the more potent here.

First: Cc1ccc(CNCCOc2cccc3c2ccn3S(=O)(=O)c2ccccc2)o1
Second: Cc1cccc(CNCCOc2cccc3c2ccn3S(=O)(=O)c2ccccc2)c1
The IC50 of the first is 7.5-fold higher: 3000 nM for the first, 401 nM for the second.

First: COc1ccc(CNCCOc2cccc3c2ccn3S(=O)(=O)c2ccccc2)cc1
Second: CC(=O)Oc1ccc(CNCCOc2cccc3c2ccn3S(=O)(=O)c2ccccc2)cc1
The IC50 of the first is 5.8-fold higher: 1330 nM for the first, 228 nM for the second.

Compared with `CC(C)(C)OC(=O)N1CCCC(CNCCOc2cccc3c2CC(=O)N3Cc2ccccc2)C1` (configuration not stated), `CC(C)(C)OC(=O)N1CCCC(CNCCOc2cccc3c2CCN3S(=O)(=O)c2ccccc2)C1` (configuration not stated) is 5.4-fold lower in IC50: 1080 nM for the first, 201 nM for the second.

Compared with `CC(C)(C)OC(=O)N1CCC(CNCCOc2cccc3c2ccn3S(=O)(=O)c2ccccc2)CC1`, `O=S(=O)(c1ccccc1)n1ccc2c(OCCNCC3CC3)cccc21` is 2.2-fold lower in IC50: 4820 nM for the first, 2220 nM for the second.

`c1ccc(CNCCOc2cccc3c2CCN3Cc2ccccc2)cc1` and `Cc1cccc(CNCCOc2cccc3c2CCN3Cc2ccccc2)c1` are within 1.5-fold of each other in IC50: 997 nM for the first, 1260 nM for the second.

Going from `CC(=O)Oc1cccc(CNCCOc2cccc3c2ccn3S(=O)(=O)c2ccccc2)c1` to `CCOc1cccc(CNCCOc2cccc3c2ccn3S(=O)(=O)c2ccccc2)c1`, the IC50 rises from 474 nM to 2410 nM (5.1-fold). The first is the more potent here.

`O=S(=O)(c1ccccc1)n1ccc2c(OCCNCc3ccccn3)cccc21` and `O=S(=O)(c1ccccc1)n1ccc2c(OCCNCc3ccccc3Cl)cccc21` are within 1.5-fold of each other in IC50: 1290 nM for the first, 881 nM for the second.

First: COc1ccc(CNCCOc2cccc3c2ccn3S(=O)(=O)c2ccccc2)cc1OC
Second: O=S(=O)(c1ccccc1)n1ccc2c(OCCNCc3cccc(Cl)c3)cccc21
The IC50 of the first is 5.7-fold higher: 3320 nM for the first, 580 nM for the second.

Going from `CC(=O)Nc1ccc(CNCCOc2cccc3c2ccn3S(=O)(=O)c2ccccc2)cc1` to `O=S(=O)(c1ccccc1)n1ccc2c(OCCNCC3CCCC3)cccc21`, the IC50 falls from 3800 nM to 269 nM (14-fold).

`c1ccc(CNCCOc2cccc3c2ccn3Cc2ccccc2)cc1` was tested, and the IC50 was 626 nM.

The compounds below were run against Amyloid-beta precursor protein (Homo sapiens) (UniProt P05067) (assay: Inhibition of amyloid beta (1 to 42) (unknown origin) self aggregation at 10 uM incubated for 24 to 48 hrs by Thioflavin-T based fluorometric assay). Settings: time lower […], time upper 48.0 hrs.
Sequence of Amyloid-beta precursor protein (Homo sapiens) (P05067 whole entry): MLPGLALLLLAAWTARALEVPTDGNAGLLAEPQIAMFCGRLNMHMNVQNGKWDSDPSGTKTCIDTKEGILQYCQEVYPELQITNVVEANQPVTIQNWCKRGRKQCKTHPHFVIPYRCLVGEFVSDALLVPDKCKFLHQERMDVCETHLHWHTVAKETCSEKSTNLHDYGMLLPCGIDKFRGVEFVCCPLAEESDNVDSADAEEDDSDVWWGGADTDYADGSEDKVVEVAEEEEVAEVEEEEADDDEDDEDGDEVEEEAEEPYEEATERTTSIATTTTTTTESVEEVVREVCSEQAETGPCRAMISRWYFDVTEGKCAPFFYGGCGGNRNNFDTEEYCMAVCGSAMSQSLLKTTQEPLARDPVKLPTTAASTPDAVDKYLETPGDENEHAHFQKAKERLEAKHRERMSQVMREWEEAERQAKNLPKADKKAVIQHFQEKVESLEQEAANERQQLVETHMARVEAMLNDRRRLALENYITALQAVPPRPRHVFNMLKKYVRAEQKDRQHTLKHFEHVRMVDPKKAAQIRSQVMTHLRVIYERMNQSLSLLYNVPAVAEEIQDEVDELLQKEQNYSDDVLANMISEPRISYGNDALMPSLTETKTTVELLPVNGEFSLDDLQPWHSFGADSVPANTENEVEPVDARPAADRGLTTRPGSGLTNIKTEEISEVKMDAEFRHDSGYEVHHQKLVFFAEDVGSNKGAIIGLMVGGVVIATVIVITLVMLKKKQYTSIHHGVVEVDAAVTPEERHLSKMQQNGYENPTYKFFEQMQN

`CN(C)c1ccc(CNCCOc2cccc3c2ccn3S(=O)(=O)c2ccccc2)cc1` and `O=S(=O)(c1ccccc1)n1ccc2c(OCCNCc3ccc(Cl)cc3)cccc21` cannot be ordered by inhibition: less than 20% for the first, less than 20% for the second.

Compared with `Cc1ccc(CNCCOc2cccc3c2ccn3S(=O)(=O)c2ccccc2)o1`, `COc1ccc(CNCCOc2cccc3c2ccn3S(=O)(=O)c2ccccc2)cc1` is higher in inhibition: less than 20% for the first, 54.2% for the second.

Going from `CC(C)(C)OC(=O)N1CCCC(CNCCOc2cccc3c2CC(=O)N3Cc2ccccc2)C1` (configuration not stated) to `CC(C)(C)OC(=O)N1CCC(CNCCOc2cccc3c2ccn3S(=O)(=O)c2ccccc2)CC1`, the inhibition rises from 65.2% to 69.7%.

`CNCCOc1cccc2c1ccn2S(=O)(=O)c1ccccc1` and `O=S(=O)(c1ccccc1)n1ccc2c(OCCNCC3CC3)cccc21` cannot be ordered by inhibition: less than 20% for the first, less than 20% for the second.

Going from `c1ccc(CNCCOc2cccc3c2CCN3Cc2ccccc2)cc1` to `Cc1cccc(CNCCOc2cccc3c2CCN3Cc2ccccc2)c1`, the inhibition rises from 72.5% to 72.6%.

`O=S(=O)(c1ccccc1)n1ccc2c(OCCNCc3ccccn3)cccc21` and `O=S(=O)(c1ccccc1)n1ccc2c(OCCNCc3cccc(Cl)c3)cccc21` cannot be ordered by inhibition: less than 20% for the first, less than 20% for the second.

First: COc1ccc(CNCCOc2cccc3c2ccn3S(=O)(=O)c2ccccc2)cc1OC
Second: CCOc1cccc(CNCCOc2cccc3c2ccn3S(=O)(=O)c2ccccc2)c1
The inhibition of the first is higher: 36.8% for the first, less than 20% for the second.

Going from `CC(=O)Nc1ccc(CNCCOc2cccc3c2ccn3S(=O)(=O)c2ccccc2)cc1` to `c1ccc(CNCCOc2cccc3c2ccn3Cc2ccccc2)cc1`, the inhibition rises from less than 20% to 71.3%.

These compounds were tested against 5-hydroxytryptamine receptor 6 (Homo sapiens, UniProt P50406) (assay: Displacement of [3H]LSD from human 5HT6 receptor expressed in CHO-K1 membrane incubated for 60 mins by solid scintillation counting analysis). Settings: not given.
Type: cell membranes

Sequence of 5-hydroxytryptamine receptor 6 (P50406 whole entry): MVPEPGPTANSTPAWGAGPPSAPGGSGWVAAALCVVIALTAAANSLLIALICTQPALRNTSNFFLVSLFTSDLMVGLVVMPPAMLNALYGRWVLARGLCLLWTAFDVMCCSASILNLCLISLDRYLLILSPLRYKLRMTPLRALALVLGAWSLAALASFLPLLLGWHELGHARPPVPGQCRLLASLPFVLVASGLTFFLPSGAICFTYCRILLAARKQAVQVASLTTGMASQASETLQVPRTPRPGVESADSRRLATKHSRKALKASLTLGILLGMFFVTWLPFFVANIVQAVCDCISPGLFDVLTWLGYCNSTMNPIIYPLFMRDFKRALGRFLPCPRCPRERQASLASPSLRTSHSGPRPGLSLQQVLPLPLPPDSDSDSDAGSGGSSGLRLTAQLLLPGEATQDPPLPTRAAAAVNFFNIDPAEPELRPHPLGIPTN

Compared with `CN(C)c1ccc(CNCCOc2cccc3c2ccn3S(=O)(=O)c2ccccc2)cc1`, `O=S(=O)(c1ccccc1)n1ccc2c(OCCNCc3ccc(Cl)cc3)cccc21` is 4.6-fold higher in Ki: 3.5 nM for the first, 16 nM for the second.

First: Cc1ccc(CNCCOc2cccc3c2ccn3S(=O)(=O)c2ccccc2)o1
Second: COc1ccc(CNCCOc2cccc3c2ccn3S(=O)(=O)c2ccccc2)cc1
The Ki of the first is 2.1-fold higher: 3 nM for the first, 1.4 nM for the second.

Compared with `CC(C)(C)OC(=O)N1CCCC(CNCCOc2cccc3c2CC(=O)N3Cc2ccccc2)C1` (configuration not stated), `CC(C)(C)OC(=O)N1CCC(CNCCOc2cccc3c2ccn3S(=O)(=O)c2ccccc2)CC1` is 21-fold lower in Ki: 146 nM for the first, 7 nM for the second.

First: CNCCOc1cccc2c1ccn2S(=O)(=O)c1ccccc1
Second: O=S(=O)(c1ccccc1)n1ccc2c(OCCNCC3CC3)cccc21
The Ki of the first is 1.7-fold lower: 1.6 nM for the first, 2.7 nM for the second.

First: c1ccc(CNCCOc2cccc3c2CCN3Cc2ccccc2)cc1
Second: Cc1cccc(CNCCOc2cccc3c2CCN3Cc2ccccc2)c1
The Ki of the first is 3.8-fold lower: 389 nM for the first, 1470 nM for the second. The first binds more tightly here.

Compared with `O=S(=O)(c1ccccc1)n1ccc2c(OCCNCc3ccccn3)cccc21`, `O=S(=O)(c1ccccc1)n1ccc2c(OCCNCc3cccc(Cl)c3)cccc21` is 12-fold higher in Ki: 0.4 nM for the first, 5 nM for the second. The first binds more tightly here.

Compared with `COc1ccc(CNCCOc2cccc3c2ccn3S(=O)(=O)c2ccccc2)cc1OC`, `CCOc1cccc(CNCCOc2cccc3c2ccn3S(=O)(=O)c2ccccc2)c1` is 6-fold higher in Ki: 0.5 nM for the first, 3 nM for the second. The first binds more tightly here.

Compared with `CC(=O)Nc1ccc(CNCCOc2cccc3c2ccn3S(=O)(=O)c2ccccc2)cc1`, `c1ccc(CNCCOc2cccc3c2ccn3Cc2ccccc2)cc1` is 770-fold higher in Ki: 0.3 nM for the first, 232 nM for the second. The first binds more tightly here.

From ChEMBL document CHEMBL4828761, “Development and crystallography-aided SAR studies of multifunctional BuChE inhibitors and 5-HT6R antagonists with β-amyloid anti-aggregation properties” (Eur J Med Chem, 2021)
